Source: PubChem (Sanford-Burnham Center for Chemical Genomics)
Rows were chosen to be rich in hits. Some 0.72% of all compounds tested hit in one or more screens of this group.
mIAP activ: increases mouse intestinal alkaline phosphatase activity. AID 2805. muIAP, CDP-Star luminescence, 30 min; stronger effect = higher value; 1 = vehicle-only enzyme signal, 0 = enzyme-free wells. activation factor at 10 µM. 330,000 tested, 0.24% active;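 active = activation factor of at least 2 at 20 µM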
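System: Mouse IAP enzyme | Also added: CDP-Star substrate | Dosing: Compounds dispensed in DMSO | Schedule: 30 min enzyme-substrate-compound incubation at room temperature | Technique: Chemiluminescence readout | Control set: DMSO-only wells and no-enzyme negative control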
hIAP inh: human IAP inhibition; P09923; purified IAP, CDP-Star luminescence, 30 min; inhibition, % at 10 µM; 330,000 tested, 0.12% active; AID 2544;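 active = inhibition reaching a set limit with compound at 10 µM in the primary screen, cut at about 35% in these data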
Target sequence (P09923 whole entry, looked up): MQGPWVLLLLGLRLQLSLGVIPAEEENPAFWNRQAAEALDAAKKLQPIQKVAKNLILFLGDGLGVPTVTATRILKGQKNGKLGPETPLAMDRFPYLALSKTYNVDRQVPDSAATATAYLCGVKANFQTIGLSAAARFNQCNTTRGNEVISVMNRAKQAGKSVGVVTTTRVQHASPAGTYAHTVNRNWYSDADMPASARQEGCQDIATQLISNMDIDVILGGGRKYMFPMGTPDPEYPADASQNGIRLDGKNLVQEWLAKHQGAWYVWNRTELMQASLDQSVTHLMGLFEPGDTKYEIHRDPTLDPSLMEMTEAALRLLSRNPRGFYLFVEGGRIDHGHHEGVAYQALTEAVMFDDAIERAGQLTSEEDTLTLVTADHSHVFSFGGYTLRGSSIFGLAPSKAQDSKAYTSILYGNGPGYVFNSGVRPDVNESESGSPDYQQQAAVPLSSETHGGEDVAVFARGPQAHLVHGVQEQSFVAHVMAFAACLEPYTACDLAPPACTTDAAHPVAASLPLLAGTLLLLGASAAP
bIAP act: increases bovine intestinal alkaline phosphatase activity; purified bovine IAP, CDP-star luminescence, 30 min; stronger effect = higher value; fold of DMSO-control signal, blank-subtracted; activation factor at 20 µM; 200,000 tested, 0.17% active;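 active = activation factor of 2 or more at 20 µM, a signal rise over negative controls twice the positive control's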
mIAP inh: mouse IAP inhibition. purified mouse IAP, CDP-Star luminescence, 30 min. AID 2806. inhibition, % at 10 µM. 330,000 tested, 0.2% active;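 active = inhibition of at least 40% at 10 µM in the primary screen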
hIAP act: increases human intestinal alkaline phosphatase activity. P09923. purified human IAP, CDP-Star luminescence, 30 min; stronger effect = higher value; 1 = vehicle-only enzyme, 0 = enzyme-free background. activation factor at 10 µM. 330,000 tested, 0.16% active. AID 2524;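 active = activation factor of the enzyme at least 2-fold when tested at 20 µM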
bIAP inh: intestinal alkaline phosphatase (bovine) inhibition; purified bovine IAP, CDP-star luminescence, 30 min; inhibition, % at 20 µM; 190,000 tested, under 10 active;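 active = over 50% inhibition of intestinal alkaline phosphatase at 20 µM in the single-dose screen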
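test system = bovine IAP enzyme | medium = DEA buffer 100 mM, pH 9.8, with MgCl2 1.0 mM, ZnCl2 0.02 mM | detection = luminescence | dosing = single compound dose of 20 µM, 2% DMSO final | incubation = 30 min reaction at room temperature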
mIAP inh confirm: mouse IAP inhibition confirmation; inhibition, % at 10 µM; purified mouse IAP, CDP-Star luminescence, 30 min; 11,000 tested, 4.7% active; shares compounds with mIAP inh;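 active = inhibition of at least 40% at 10 µM in either of the two replicates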
Each line names hits and unclear results; the compound was inactive in the other large screens (follow-up assays come after a bar, where shown).

Cc1cc(C)cc(NC(=O)Nc2cc(S(=O)(=O)N(C)C)ccc2C)c1	mIAP activ 4.9 (no result: bIAP act, bIAP inh) | mIAP inh confirm inactive
Cn1nc(C(=O)N2CCN(c3ccc(F)cc3)CC2)c2c1-c1ccccc1S(=O)(=O)C2	none (no result: bIAP act, bIAP inh)
CCOc1ccc(CN(C)C(=O)[C@H](Cc2ccccc2)NC(=O)OCc2ccccc2)cc1OC	none (no result: bIAP act, bIAP inh)
Cc1ccc(C2=NC(=O)/C(=C/c3cc(O)c(O)c(Br)c3)S2)cc1	mIAP inh 53 | mIAP inh confirm 60
COc1ccc(S(=O)(=O)N(C)C[C@H]2Oc3ccc(NC(=O)NC(C)C)cc3C(=O)N([C@H](C)CO)C[C@@H]2C)cc1	none (no result: bIAP act, bIAP inh)
Cn1c(O)c(C2=c3ccccc3=NC2=O)[nH]c1=S	none
Cc1cc(=O)[nH]c(N/N=C/c2ccc(O)c(O)c2)n1	mIAP inh 43 (no result: bIAP act, bIAP inh) | mIAP inh confirm 45
Cc1cccnc1Nc1nc(-c2ccc(O)c(O)c2)cs1	mIAP inh 54.0 | mIAP inh confirm 67.8
O=C1/C(=C\c2ccco2)SC(=S)N1C1CCCCC1	mIAP inh 40 (no result: bIAP act, bIAP inh) | mIAP inh confirm 52
Cc1ccc(Cl)c(NC(=O)CN2CCNC(=O)C2)c1Cl	none
CCc1ccccc1NC(=O)Nc1ccc(F)cc1	none
FC(F)Oc1ccc(NC(=S)NC2CCSc3ccccc32)cc1 (configuration not stated)	mIAP activ 5.06 (no result: bIAP act, bIAP inh) | mIAP inh confirm inactive
CCOc1ccc(NC(=O)NNC(=O)c2cccnc2)cc1	none (no result: bIAP act, bIAP inh)
CC(C)(C)NC(=O)c1ccc2c(c1)C1C3CCC(C3)C1C(c1ccccc1)N2 (configuration not stated)	none
CC1CC(=O)c2c(cc3c(-c4c(O)cc(O)c5c(O)c6c(cc45)OC(C)CC6=O)c(O)cc(O)c3c2O)O1 (configuration not stated)	mIAP inh 42 | mIAP inh confirm 68
CC(=O)c1ccc(COC(=O)Cc2ccc([N+](=O)[O-])cc2)cc1	none (no result: bIAP act, bIAP inh)
O=C(O)CC(CCc1ccccc1)OC1OC(CO)C(O)C(O)C1O (configuration not stated)	mIAP inh 76.2 (no result: bIAP act, bIAP inh) | mIAP inh confirm 79.7
COc1ccccc1NS(=O)(=O)c1cc(NC(=O)Nc2cccc(C)c2)ccc1N1CCCCC1	mIAP activ 5.57 | mIAP inh confirm inactive
COC(=O)C/C=N/N=C1/NC(=O)/C(=C/C(=O)O)S1	mIAP inh 54 (no result: bIAP act, bIAP inh) | mIAP inh confirm 42
O=C(Nc1ccccc1)c1cccc(=O)o1	none (no result: bIAP act, bIAP inh)
NNC(=O)c1cc(O)c(O)c(O)c1	mIAP inh 63 | mIAP inh confirm 71
Cc1ccc(S(=O)(=O)N2CCC(C(=O)Nc3ccc(S(=O)(=O)N4CCCC4)cc3)CC2)cc1C	mIAP activ 2.2 (no result: bIAP act, bIAP inh) | mIAP inh confirm inactive
C=CCOc1ccc(/C=N/NC(=O)C(C)Sc2ccccn2)cc1OC (configuration not stated)	none
CCOc1ccccc1CNC(=O)CCNS(=O)(=O)c1ccc2[nH]c(=O)oc2c1	mIAP inh 61 (no result: bIAP act, bIAP inh) | mIAP inh confirm 77
Cc1nn(-c2ccccc2)nc1CNC(=O)CC(C)(C)C	none (no result: bIAP act, bIAP inh)
CCC(CC)C(=O)c1c[nH]c(C(=O)NCc2ccncc2)c1	none
Cc1cc2nc(C)n(CCCNC(=O)Nc3cccc4ccccc34)c2cc1C	mIAP activ 2.6, bIAP act 2.7 | mIAP inh confirm inactive
O=C(Nc1ccc(Cl)cc1)NC1CCCCC1Cc1ccco1 (configuration not stated)	mIAP activ 7.83 | mIAP inh confirm inactive
O=C1CSC(=S)N1/N=C/c1ccc(O)c(O)c1O	mIAP inh 92 (no result: bIAP act, bIAP inh) | mIAP inh confirm 88
O=C1N=c2ccccc2=C1c1sc(=S)n(NC(=O)c2ccccc2)c1O	mIAP inh 64 (no result: bIAP act, bIAP inh) | mIAP inh confirm 64
CCOP(=O)(OCC)C(NC(=O)Nc1ccc(Cl)c(Cl)c1)C(N)=O (configuration not stated)	none (no result: bIAP inh)
O=C(Nc1nc2ccccc2s1)c1cnccn1	none
Cc1ccc(C)c(OCCC(=O)OCC(=O)NNC(=O)c2ccccc2)c1	none (no result: bIAP act, bIAP inh)
Nc1ncnc2oc(-c3ccco3)c(-c3ccco3)c12	mIAP inh 71.4 | mIAP inh confirm 74.6
COc1ccc(NC(=O)CN(C)S(=O)(=O)c2ccc3[nH]c(=O)oc3c2)cc1	none (no result: bIAP act, bIAP inh)
Cc1ccc(C(=O)CCC(=O)OCC(=O)N(C)c2c(N)n(Cc3ccccc3)c(=O)[nH]c2=O)cc1	none (no result: bIAP act, bIAP inh)
CC(C)(C)n1ncc2c(=O)n(Cc3cccc(Cl)c3)cnc21	none
O=C(CN1C(=O)/C(=C/c2ccccc2)SC1=S)NNC(=O)c1ccccc1O	mIAP inh 41 | mIAP inh confirm 43
COc1ccc(C(=O)Nc2ccc(Br)cc2F)cc1S(=O)(=O)N1CCCC1	none (no result: bIAP act, bIAP inh)
COc1ccccc1NC(=O)C1CC(O)CN1C(=O)Oc1ccccc1 (configuration not stated)	none (no result: bIAP act, bIAP inh)
Cc1cc2nc3s/c(=C/c4ccc(-c5ccccc5C(=O)O)o4)c(=O)n3c2cc1C	none (no result: bIAP act, bIAP inh)
Cc1ccc(N2C(=O)/C(=C\c3ccco3)SC2=S)cc1	mIAP inh 55.0 | mIAP inh confirm 64.5
CCC(C)(C)NC(=O)C(c1ccccc1F)N(C(=O)c1ccn[nH]1)c1ccccc1 (configuration not stated)	none
Cc1ccc(Cn2nc(C)c(C(=O)NCC(c3ccc(F)cc3)N3CCOCC3)c2Cl)cc1 (configuration not stated)	none (no result: bIAP act, bIAP inh)
N#Cc1cccc(NC(=O)CCNS(=O)(=O)c2ccc3[nH]c(=O)oc3c2)c1	mIAP inh 75 (no result: bIAP act, bIAP inh) | mIAP inh confirm 75
O=Cc1cccc(OC(=O)/C=C/c2ccco2)c1	mIAP inh 49 (no result: bIAP act, bIAP inh) | mIAP inh confirm 57
NS(=O)(=O)c1ccc(-c2ccc(/C=N/NC(=O)c3ccc([N+](=O)[O-])cc3)o2)cc1	mIAP inh 42.2 (no result: bIAP act, bIAP inh) | mIAP inh confirm 45.2
COc1ccc(NC(=O)Nc2ccccc2)cc1S(=O)(=O)N1CCCCC1	mIAP activ 4.46 | mIAP inh confirm inactive
CN(c1ccccc1)c1ccc(/C=N/N2CCOCC2)cc1	none
O=C(Cc1ccc2c(c1)OCO2)NN=Cc1ccc([N+](=O)[O-])o1	mIAP inh 54 (no result: bIAP act, bIAP inh) | mIAP inh confirm 69
Cc1ccc(NC(=O)CCNS(=O)(=O)c2ccc3[nH]c(=O)oc3c2)c(Cl)c1	mIAP inh 59 (no result: bIAP act, bIAP inh) | mIAP inh confirm 62
O=C(CN1C(=O)c2ccccc2S1(=O)=O)c1ccc(F)c(F)c1	none (no result: bIAP act, bIAP inh)
